The term logP denotes a log measure of how a compound divides between an organic and an aqueous phase.

Each structure is given as a SMILES string. Activity calls are given as the source filed them. The calls are words filed in the database; no cut-off is given here.

Among the data in ChEMBL document CHEMBL1932946, “Design, synthesis and anticonvulsant evaluation of novel N-(4-substituted phenyl)-2-[4-(substituted) benzylidene]-hydrazinecarbothio amides” (Eur J Med Chem, 2012) are Activity, logP and minimal effective dose values, retold here.

The test system of series [1] is Mus musculus. The experiment in a line: Anticonvulsant activity in albino CF-1 mouse assessed as protection against 6 Hz psychomotor seizure at 100 mg/kg, ip after 0.5 hrs by minimal clonic seizure test. In kind it is functional. Put shortly:
(§1)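 Male CF-1 albino mice (18–25 g) given compound i.p., suspended in 0.5% methyl cellulose, 100 mg/kg in screen. Four mice per time point challenged at 0.25, 0.5, 1.0, 2.0 and 4.0 h via corneal electrodes (32 mA, 3 s, 6 Hz). Protection = absence of psychomotor seizure (minimal clonic phase, automatistic behaviours). Scored as animals protected/tested.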

For series [2], the system named is Mus musculus. Kind of series: Neurotoxicity in albino CF-1 mouse assessed as minimum motor impairment at 300 mg/kg, ip after 4 hrs by rotarod test. Details: dose 300 mg/kg, route intraperitoneal. The conditions noted are these: in vivo. The series is classed as toxicity, organism-based. Summed up:
(§2)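 Minimal motor impairment assessed in male CF-1 albino mice (18–25 g) at 0.5 and 4 h after i.p. doses of 30, 100 and 300 mg/kg, given in 0.5% methyl cellulose. Minimum dose toxic in half or more of mice recorded.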
For orientation: The rotarod test checks motor coordination on a turning rod.

Series [3] deals with Mus musculus. Kind of series: Anticonvulsant activity in albino CF-1 mouse assessed as protection against 6 Hz psychomotor seizure at 100 mg/kg, ip after 0.25 hrs by minimal clonic seizure test. In kind it is functional. Summed up:
as §1

Series [4] concerns Mus musculus. The experiment in a line: Anticonvulsant activity in albino CF-1 mouse assessed as protection against 6 Hz psychomotor seizure at 100 mg/kg, ip after 1 hr by minimal clonic seizure test. In kind it is functional. Put shortly: as §1
The subject of series [5] is Mus musculus. Kind of series: Anticonvulsant activity in albino CF-1 mouse assessed as protection against 6 Hz psychomotor seizure at 100 mg/kg, ip after 2 hrs by minimal clonic seizure test. The series is classed as functional. Summed up:
as §1

Series [6] deals with Mus musculus. Kind of series: Neurotoxicity in albino CF-1 mouse assessed as minimum motor impairment at 300 mg/kg, ip after 0.5 hrs by rotarod test. In kind it is toxicity, organism-based. Set-up: dose 300 mg/kg, route intraperitoneal. The conditions noted are these: in vivo. Summed up: as §2
Series [7] is described as follows: Octanol-phosphate buffer partition coefficient, log P of the compound at 5 mg after 24 hrs by UV spectroscopic analysis. In kind it is physicochemical. Put shortly: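 5 mg compound added to 10 mL octanol plus 10 mL phosphate buffer in a stoppered tube. Mixture shaken mechanically 24 h at room temperature, then left 6 h in a separating funnel to equilibrate.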

Series [8] relates to Mus musculus. Kind of series: Anticonvulsant activity in albino CF-1 mouse assessed as protection against 6 Hz psychomotor seizure at 100 mg/kg, ip after 4 hrs by minimal clonic seizure test. In kind it is functional, organism-based. Set-up: dose 100 mg/kg. Summed up: as §1
Series [9] is described as follows: Neuroprotective activity in hippocampal slice assessed as protection against NMDA-induced cell death using propidium iodide staining. The series is classed as functional, tissue-based. To be noted: Hippocampus. Put shortly:
(§3)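 Qualitative primary screen on organotypic hippocampal slice cultures. Cell death induced by NMDA or kainic acid, with or without test compound. Propidium iodide present in all wells; PI fluorescence intensity taken as proportional to cell death.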

Series [10] can be described thus: Neuroprotective activity in hippocampal slice assessed as protection against kainic acid-induced cell death using propidium iodide staining. The series is classed as functional, tissue-based. The conditions noted are these: Hippocampus. Put shortly:
as §3

For series [11], the system named is Mus musculus. Kind of series: Anticonvulsant activity in albino CF-1 mouse assessed as protection against maximal electroshock-induced seizures at 300 mg/kg, ip after 0.5 hrs. In kind it is functional, organism-based. Details: dose 300 mg/kg. Summed up:
(§4)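 Male CF-1 albino mice (18–25 g) dosed i.p. at 30, 100 and 300 mg/kg as suspension in 0.5% methyl cellulose. 60 Hz alternating current, 50 mA, delivered 0.2 s via corneal electrodes primed with 0.5% tetracaine HCl electrolyte. Protection = abolition of hind limb tonic extensor component. Value reported is the minimum dose active in half or more of mice.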
For orientation: In the maximal electroshock model the usual endpoint is tonic extension of the hind limbs.

Series [12] concerns Mus musculus. The experiment in a line: Anticonvulsant activity in albino CF-1 mouse assessed as protection against subcutaneous metrazol-induced seizure at 300 mg/kg, ip after 0.5 hrs. In kind it is functional, organism-based. Details: dose 300 mg/kg. Summed up:
(§5)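 Mice (male CF-1 albino, 18–25 g) pretreated i.p. with 30, 100 or 300 mg/kg in 0.5% methyl cellulose. Metrazol, at a dose convulsing 97% of animals, injected subcutaneously into the loose skin fold at the midline of the neck. Animals isolated and watched for 30 min for absence of seizure. Minimum dose active in half or more of mice recorded.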

Series [13] concerns Mus musculus. Kind of series: Anticonvulsant activity in ip dosed albino CF-1 mouse assessed as protection against maximal electroshock-induced seizures after 4 hrs. The series is classed as functional. To be noted: albino CF-1, ip, read-out: MED. Put shortly:
as §4

Series [14] deals with Mus musculus. Kind of series: Anticonvulsant activity in albino CF-1 mouse assessed as protection against subcutaneous metrazol-induced seizure at 300 mg/kg, ip after 4 hrs. Set-up: dose 300 mg/kg. In kind it is functional, organism-based. Put shortly:
as §5

Series [15] relates to Mus musculus. The experiment in a line: Anticonvulsant activity in albino CF-1 mouse assessed as protection against maximal electroshock-induced seizures at 300 mg/kg, ip after 2 hrs. The series is classed as functional, organism-based. Details: dose 300 mg/kg. Summed up: as §4

For `Fc1ccc(NC(=S)N/N=C/c2ccc(Oc3ccc(Br)cc3)cc2)cc1`, the result in the series on Mus musculus [1] was Active. The Activity result in the series with Mus musculus [2] and in the series on Mus musculus [6] was “Non-toxic” each time. Moreover, the result in the series on Mus musculus [3], in the series on Mus musculus [4], with Mus musculus [5] and with Mus musculus [8] was inactive. The compound further came in with a logP at 24 h in [7] of 5.88.

Turning to `Fc1ccc(Oc2ccc(/C=N/NC(=S)Nc3ccccc3)cc2)cc1`, the outcome in the series on Mus musculus [1], with Mus musculus [3], in the series with Mus musculus [5] and in the series with Mus musculus [8] was inactive. Further, the Activity result in the series with Mus musculus [2] and with Mus musculus [6] was “Non-toxic” throughout. In addition, the outcome with Mus musculus [4] was Active. In addition, the logP at 24 h in series [7] was determined as 5.09.

For the compound `Fc1ccc(Oc2ccc(/C=N/NC(=S)Nc3ccc(Br)cc3)cc2)cc1`, the result in the series on Mus musculus [1], in the series with Mus musculus [4] and in the series on Mus musculus [5] was Active. Further, the Activity result with Mus musculus [2] and with Mus musculus [6] was “Non-toxic” each time. The result with Mus musculus [3] and with Mus musculus [8] was inactive. This compound showed a lipophilicity (logP) at 24 h in series [7] of 5.82.

Turning to `S=C(N/N=C/c1ccc(Oc2ccc(Br)cc2)cc1)Nc1ccccc1`, the result with Mus musculus [1], in the series with Mus musculus [4] and in the series with Mus musculus [5] was Active. Also, the Activity entry in the series on Mus musculus [2] and in the series on Mus musculus [6] was “Non-toxic” throughout. The outcome in the series on Mus musculus [3] and in the series on Mus musculus [8] was inactive. Also, the lipophilicity (logP) at 24 h in series [7] came out at 5.62.

Consider `Fc1ccc(NC(=S)N/N=C/c2ccc(Oc3ccccc3)cc2)cc1`, for which the outcome in the series with Mus musculus [1] and with Mus musculus [3] was Active. In addition, the Activity result in the series on Mus musculus [2] and with Mus musculus [6] was “Non-toxic” in each case. For the same compound, the result in the series on Mus musculus [4], in the series with Mus musculus [5] and in the series on Mus musculus [8] was inactive. Also, the lipophilicity (logP) at 24 h in series [7] came to 5.09.

Consider `Cc1ccc(Oc2ccc(/C=N/NC(=S)Nc3ccc(Br)cc3)cc2)cc1`, for which the result with Mus musculus [1] and in the series with Mus musculus [4] was Active. The Activity result with Mus musculus [2] and in the series with Mus musculus [6] was “Non-toxic” in each case. Further, the outcome in the series on Mus musculus [3], in the series on Mus musculus [5] and with Mus musculus [8] was inactive. The lipophilicity (logP) at 24 h in series [7] amounted to 6.17.

Consider `Cc1cc(Oc2ccc(/C=N/NC(=S)Nc3ccccc3)cc2)ccc1Cl`, for which the outcome in the series on Mus musculus [1] was Active. Besides, the Activity result with Mus musculus [2] and in the series with Mus musculus [6] was “Non-toxic” throughout. The result in the series on Mus musculus [3], with Mus musculus [4], with Mus musculus [5] and with Mus musculus [8] was inactive. In addition, the logP at 24 h in series [7] is 6.03.

`S=C(N/N=C/c1ccc(Oc2ccccc2)cc1)Nc1ccc(Br)cc1`: in the series on Mus musculus [1], the result was Active. In addition, the Activity entry in the series with Mus musculus [2] and in the series on Mus musculus [6] was “Non-toxic” in each case. Also, the outcome (in the series on Mus musculus [3]; in the series on Mus musculus [4]; in [9]; with Mus musculus [5]; with Mus musculus [8]; in series [10]) was inactive. This compound gave a log partition coefficient (logP) at 24 h in [7] of 6.38.

As for `Fc1ccc(NC(=S)N/N=C/c2ccc(Oc3ccc4ccccc4c3)cc2)cc1`, the outcome in the series on Mus musculus [1], in the series with Mus musculus [3] and with Mus musculus [4] was inactive. Moreover, the Activity result in the series on Mus musculus [2] and with Mus musculus [6] was “Non-toxic” throughout. The outcome in the series on Mus musculus [5] and with Mus musculus [8] was Active. Besides, the log partition coefficient (logP) at 24 h in [7] worked out at 6.2.

In the case of `Fc1ccc(Oc2ccc(/C=N/NC(=S)Nc3ccc(Cl)cc3)cc2)cc1`, the result with Mus musculus [1], with Mus musculus [3], in the series on Mus musculus [5] and in the series on Mus musculus [8] was Active. Further, the Activity entry in the series on Mus musculus [2] and in the series with Mus musculus [6] was “Non-toxic” each time. The result in the series with Mus musculus [4] was inactive. This compound also registered a logP at 24 h in series [7] of 5.84.

Consider `Cc1ccc(Oc2ccc(/C=N/NC(=S)Nc3ccc(F)cc3)cc2)cc1`, for which the Activity with Mus musculus [1] (route intraperitoneal) is 50%; in the series with Mus musculus [2], “Non-toxic”; in the series on Mus musculus [6], “Non-toxic”. Moreover, the outcome in the series on Mus musculus [3] was Active. Moreover, the result in the series with Mus musculus [4], with Mus musculus [5] and in the series with Mus musculus [8] was inactive. The compound also had a logP at 24 h in series [7] of 5.48.

For `Cc1cc(Oc2ccc(/C=N/NC(=S)Nc3ccc(F)cc3)cc2)ccc1Cl`, the result in the series with Mus musculus [1] and in the series with Mus musculus [4] was Active. In addition, the Activity entry in the series on Mus musculus [2] and in the series with Mus musculus [6] was “Non-toxic” each time. Besides, the result in the series with Mus musculus [3], with Mus musculus [5] and in the series on Mus musculus [8] was inactive. Also, the logP at 24 h in series [7] was determined as 6.07.

`Fc1ccc(NC(=S)N/N=C/c2ccc(Oc3ccc(F)cc3)cc2)cc1`: the outcome in the series on Mus musculus [1] and in the series on Mus musculus [5] was Active. For the same compound, the figures for the Activity entry in the series on Mus musculus [2], in the series on Mus musculus [3] (route intraperitoneal) and in the series with Mus musculus [6] were “Non-toxic”, 50% and “Non-toxic”, respectively. For the same compound, the result with Mus musculus [4] and in the series on Mus musculus [8] was inactive. Also, the logP at 24 h in [7] turned out to be 5.19.

In the case of `Cc1cc(Oc2ccc(/C=N/NC(=S)Nc3ccc(Cl)cc3)cc2)ccc1Cl`, the result with Mus musculus [1] was Active. For the same compound, the Activity entry with Mus musculus [2] is on record as “Non-toxic”; with Mus musculus [4] (route intraperitoneal) it was 50%; in the series on Mus musculus [5] (route intraperitoneal), 50%; with Mus musculus [6], “Non-toxic”. The outcome with Mus musculus [3] and in the series on Mus musculus [8] was inactive. For the same compound, in series [7], the logP at 24 h is 6.59.

Take `S=C(N/N=C/c1ccc(Oc2ccc(Br)cc2)cc1)Nc1ccc(Br)cc1`: the result in the series with Mus musculus [11], with Mus musculus [12], with Mus musculus [3], in the series with Mus musculus [4], in the series on Mus musculus [14] and in the series on Mus musculus [5] was inactive. In addition, the result with Mus musculus [8] and in the series on Mus musculus [15] was inactive. The minimal effective dose in the series on Mus musculus [13] stood at 300 mg/kg. The Activity is 75% with Mus musculus [1] (route intraperitoneal), “Non-toxic” with Mus musculus [2] and “Non-toxic” in the series with Mus musculus [6]. In series [7], this compound yielded a log partition coefficient (logP) at 24 h of 6.53.

Take `O=[N+]([O-])c1ccc(Oc2ccc(/C=N/NC(=S)Nc3ccc(F)cc3)cc2)cc1`: the Activity in the series on Mus musculus [1] (route intraperitoneal) is 50%; in the series with Mus musculus [2], “Non-toxic”; in the series on Mus musculus [6], “Non-toxic”. In addition, the outcome in the series on Mus musculus [3], in the series with Mus musculus [5] and with Mus musculus [8] was inactive. Besides, the result in the series with Mus musculus [4] was Active. The logP at 24 h in [7] is 4.89.
